This is an account of results in ChEMBL document CHEMBL1148203, “Briarane diterpenes from two species of octocorals, Ellisella sp. and Pteroeides sp” (J Nat Prod, 2004).

Calls of active or inactive are those of the source. The rule behind the calls is not given here.

Common to all, as to type: functional, cell-based
The subject of one experiment is KB-C2. Nature of the experiment: Reversal of multidrug resistance in human KB-C2 cells after 72 hrs by MTT assay. The procedure, abridged:
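KB-C2 MDR line (selected from KB-3-1, kept in 2 µg/mL colchicine), RPMI 1640 with 10% newborn calf serum; 10 000 cells/well, 24 h preincubation at 37 °C, 5% CO2; colchicine plus sample added for 48 h; MTT 3 h, formazan in DMSO, absorbance 540 nm gives % growth inhibition; cytotoxicity checked in parental KB-3-1.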
A general note: Tetrazolium assays rely on reduction of a dye to a coloured formazan, in cell work by metabolically active cells.

For another experiment, the system named is KB-CV60. Description: Reversal of multidrug resistance in human KB-CV60 cells after 72 hrs by MTT assay. The procedure, abridged: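 KB-CV60 MDR line (selected from KB-3-1, kept in 1 µg/mL cepharanthine and 60 ng/mL vincristine), RPMI 1640 with 10% newborn calf serum; 10 000 cells/well, 24 h preincubation at 37 °C, 5% CO2; anticancer agent plus sample for 48 h; MTT 3 h, formazan in DMSO, A540 gives % growth inhibition.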

The next experiment relates to NBT2. Description: Induction of multinuclei formation in rat NBT2 cells assessed as inhibition of cytokinesis at 0.5 to 2 ug/mL after 72 hrs. Summed up:
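Rat bladder epithelial NBT-II cells in modified Eagle's medium with 10% heat-inactivated FBS, streptomycin, amphotericin B and glutamic acid; exposed to graded briarane concentrations at 37 °C for 72 h; multinucleation scored by microscopy at 48 and 72 h.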

In the case of `CC(=O)OCC1=C/[C@@H]2OC(=O)[C@H](C)[C@@]2(O)[C@@H](OC(C)=O)[C@H]2[C@]3(C)O[C@@H]3C[C@H](OC(C)=O)[C@]2(C)[C@@H](OC(C)=O)\C=C\1`, the outcome with KB-C2 and with KB-CV60 was inactive.
`C=C1/C=C/[C@H](OC(C)=O)[C@@]2(C)[C@@H](OC(C)=O)C[C@H]3O[C@@]3(C)[C@@H]2[C@H](OC(C)=O)[C@]2(O)[C@@H](C)C(=O)O[C@H]2[C@H]1Cl`: the result with KB-C2 and in the experiment on KB-CV60 was inactive.
As to `CCC(=O)O[C@@H]1C[C@H](OC(C)=O)[C@]2(C)[C@H](OC(C)=O)/C=C\C(CCl)=C/[C@@H]3OC(=O)[C@H](C)[C@@]3(O)[C@@H](OC(C)=O)[C@H]2[C@]1(C)O`, the outcome with KB-C2 and with KB-CV60 was inactive.
Regarding `C=C1/C=C\[C@@H](OC(C)=O)[C@@]2(C)C=C[C@@H](OC(C)=O)[C@](O)(COC(C)=O)[C@@H]2[C@H](OC(C)=O)[C@]2(O)[C@@H](C)C(=O)O[C@H]2[C@H]1Cl`, the result in the experiment on NBT2 was Active.
As to `C=C1CC[C@@H](OC(C)=O)[C@@]2(C)[C@@H](OC(C)=O)CC[C@@]3(CO3)[C@@H]2[C@H](OC(C)=O)[C@]2(O)[C@@H](C)C(=O)O[C@H]2[C@H]1Cl`, the outcome with NBT2 was Active.
For the molecule `C=C1[C@H](Cl)[C@@H]2OC(=O)[C@H](C)[C@]23O[C@@]1(O)C[C@H](OC(C)=O)[C@]1(C)[C@H]([C@@H](C)[C@H](OC(=O)c2ccccc2)C[C@@H]1OC(C)=O)[C@@H]3OC(C)=O`, the result in the experiment with KB-C2 and with KB-CV60 was Active.
